According to paper PMC5816979 (Biochemistry, 2017):

Key:
Assay type in all cases: binding
[1] = target: T1, P450cam (cytochrome P450cam), WT (Pseudomonas putida, UniProt P00183, C335A); assay: constant-volume visible difference spectrophotometric titration
T1 sequence (P00183 2-415 C335A): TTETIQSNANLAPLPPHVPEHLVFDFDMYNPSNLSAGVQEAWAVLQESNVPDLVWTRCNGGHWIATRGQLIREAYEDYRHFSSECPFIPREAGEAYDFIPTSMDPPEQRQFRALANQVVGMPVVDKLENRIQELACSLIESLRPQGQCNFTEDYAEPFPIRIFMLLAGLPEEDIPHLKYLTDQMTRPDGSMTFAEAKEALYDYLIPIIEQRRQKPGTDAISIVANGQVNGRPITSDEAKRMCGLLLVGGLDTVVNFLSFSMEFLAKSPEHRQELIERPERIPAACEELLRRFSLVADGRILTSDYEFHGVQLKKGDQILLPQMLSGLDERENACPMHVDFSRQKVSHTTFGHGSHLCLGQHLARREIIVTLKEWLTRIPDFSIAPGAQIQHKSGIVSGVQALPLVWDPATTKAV
Method in brief: (§1)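 Substrate-bound protein solution was exchanged into substrate-free solution at the same protein concentration, and visible difference spectra were recorded. KD was obtained by fitting to a single-site binding model. This method applied to the camphor-analogue test compounds.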

[2] = target: T2, P450cam (cytochrome P450cam), WT (Pseudomonas putida, UniProt P00183, C335A/Y97F); assay: as above
T2 sequence (P00183 2-415 Y97F/C335A): T1 sequence (P00183 2-415 C335A)
Method in brief: as §1

[3] = target: T2, P450cam (cytochrome P450cam), WT; assay: visible spectrophotometric titration
[4] = target: T1, P450cam (cytochrome P450cam), WT; assay: visible spectrophotometric titration

Compound: CC12CCC(CC1)C2(C)C [camphane]
- Kd [1]: 18.7 ± 2.5 µM
- Kd [2]: 10.7 ± 3.3 µM

Compound: CC1(C)[C@@H]2CC[C@@]1(C)C(=O)C2 [d-camphor]
- Kd [3]: 3.5 ± 0.6 µM
- Kd [4]: 1.8 ± 0.8 µM

Compound: CC1(C)C2CCC1(C)C(O)C2 (racemic) [isoborneol]
- Kd [1]: 10.9 ± 3.4 µM
- Kd [2]: 1.2 ± 0.3 µM
